Shown are actives, neighbours in structure and some others; about 3.1% of the full set was active somewhere.
T cruzi repl: T. cruzi replication inhibition. AID 1885. actives 1.4% (n = 300,000). inhibition, % (no concentration beside the values). T. cruzi beta-gal in NIH3T3, luminescence, 90 h;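 active = mean inhibition across valid replicates above about 55%, limit read from the data; inconclusive = mean below that limit but half or more replicates reach it; inactive = mean below it, under half of replicates reach it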;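 also: signal also drops with host cell toxicity which is not excluded here; 0% = plate median of DMSO wells and 100% = zero luminescence signal; higher percent means less beta-gal luminescence so fewer parasites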
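System: Mouse NIH/3T3 fibroblasts infected with β-gal-expressing T. cruzi Tulahuen C4 | Quantity: NIH/3T3 cells, 5,000 per well | Reagent: 5000 reporter trypomastigotes per well | Dosing: Compound pinned at 50 nL/well, DMSO | Schedule: 3 h host attachment, then at least 90 h co-culture | Detection: GalScreen luminescence, 60 min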
Beta apoptosis: blocks beta cell apoptosis. INS-1E cytokine-induced death, ATP luminescence, 48 h; percent of positive-control rescue, neutral wells zero. protection from apoptosis, % (no concentration beside the values). actives 0.8% (n = 300,000);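 active = Every replicate reaches about 75%, or at least half do and their mean reaches it too, limit read from the data; inconclusive = At least half of replicates reach the limit but their mean does not; inactive = Under half of replicates reach the limit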;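 also: 0% = cytokine-treated negative control wells and 100% = positive control rescue; higher means more ATP so stronger rescue from cytokine killing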
Calb FLC: C. albicans growth modulation with fluconazole; C. albicans CaCi-2 + fluconazole, Alamar Blue growth, 48 h; growth inhibition, % (no concentration beside the values); actives 0.57% (n = 300,000); AID 1979;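 active = growth inhibition above about 58% in most replicates, limit read from the data, passing the limit was not always enough; inconclusive = exactly half the replicates above a set limit; inactive = most replicates below a set limit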;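 also: all wells also contain fluconazole at 8 µg/ml as a sub-toxic cotreatment; 0% = median of DMSO wells and 100% = median of geldanamycin control wells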
HIF act: HIF pathway transcriptional activation; U2OS HRE-luciferase reporter, luminescence; normalized: DMSO 0%, desferrioxamine 100%; activation, % at 7.5 µM (by protocol); actives 0.32% (n = 300,000);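 active = mean activation of at least 10% of the iron chelator positive control signal, with at least half of replicates also reaching 10%; inconclusive = mean and replicate majority disagree about reaching 10%; inactive = mean and most replicates under 10%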
CSC inhib: blocks cancer stem cells; inhibition, % at 7.5 µM; cancer stem cell-like cells viability, luminescence; actives 1.1% (n = 300,000); in the data active = inhibition above about 75%; inconclusive = no clear call, values can overlap the other calls; tested in HMLE shEcad cells
PolyA inhibitor: yeast polyadenylation inhibition; S. cerevisiae SKY197-pL101 polyadenylation reporter, beta-gal luminescence; efflux-impaired pdr1/pdr3 knockout yeast; score 100 = 6 SD above DMSO; activity score, % at 12 µM; actives 0.02% (n = 300,000); AID 1875;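 active = lowest replicate activity score at least 50, where 100 means six control SD above control mean; inconclusive = lowest score under 50 but half or more replicates reach 50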;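 also: yeast exposed to compound for 9 h at 30 °C; higher score means more reporter readthrough which indicates perturbed polyadenylation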
* = called active by the depositor; ? = inconclusive; / = not tested or not shown.

SMILES	T cruzi repl	Beta apoptosis	Calb FLC	HIF act	CSC inhib	PolyA inhibitor
CCCCCc1ccc(OCCCC[n+]2ccccc2)c(CCCCC)c1	49	87*	100*	0	2	-47
COc1ccc2nc(NC(=O)CSc3nc(C)cc(=O)[nH]3)sc2c1	-8	-4	13	1	-10	6
CCOc1ccc(CSC2=NCCN2)cc1Cl	57*	-16	4	0	-10	-2
Cn1c(=O)[nH]c(=O)c2c1nc(SCC(O)CCl)n2Cc1ccccc1 (stereo unspecified)	-5	5	6	-2	-11	-14
CCOc1ccccc1N(C(=O)Nc1ccc(Cl)cc1)C1=NCCS1	2	3	/	2	84*	/
O=[N+]([O-])c1cc(CN2CCN(c3cccc(C(F)(F)F)c3)CC2)c2cccnc2c1O	76*	70	2	0	5	-19
Cc1ccc(NC(=O)c2ccc(COc3ccccc3)o2)nc1	6	/	-6	1	14	4
O=C(COc1ccc(/C=N/NC(=O)c2cc3ccccc3o2)cc1Cl)Nc1ccccc1	73*	-4	12	1	116*	12
Clc1ccc(OCCCN2CCCCC2)c(Br)c1	46	9	-11	2	7	-4
Cc1ccc(SCC(=O)OCc2csc(CC(=O)Nc3ccccc3C)n2)cc1C	/	-4	/	/	/	/
COc1ccc(OC)c(C=NNC(=O)c2ccccc2NS(=O)(=O)c2cccs2)c1	/	-3	/	/	-21	/
Cc1ccc(-c2nc(N/N=C/c3cccnc3)c3ccccc3n2)cc1	10	76*	-9	2	41	-10
CN1CCc2c(sc(NC(=O)c3ccc(S(=O)(=O)N4CCCC4)cc3)c2C(N)=O)C1	11	-2	-5	0	2	1
Oc1c(CN2CCN(c3ccccn3)CC2)cc(Cl)c2cccnc12	75*	109*	8	7	?	-51
CCN(c1ccccc1)c1nc(C#N)nc(N(CC)c2ccccc2)n1	42	-3	6	0	90*	-2
CCOC(=O)c1nc(NNC(=O)c2ccc([N+](=O)[O-])cc2)sc1C	41	103*	116*	-2	65	-18
CC(C)Cn1c(=O)c(C(=O)Nc2ccncc2)c(O)c2ccccc21	45	19	-9	0	135*	-7
Cc1sc2ccccc2[n+]1CC(=O)c1ccccc1	1	-6	-2	1	-11	5
CC(=O)Nc1ccc(S(=O)(=O)N(C)c2ccccc2)cc1	7	3	7	0	26	-2
Cc1cc(C)cc(NC(=O)C2CCN(S(=O)(=O)c3ccc4c(c3)NC(=O)C(C)S4)CC2)c1 (stereo unspecified)	31	5	14	0	11	17
Fc1ccc(-n2c(CN3CCCCC3)n[nH]c2=S)cc1	-9	1	0	0	13	9
COc1ccccc1NC(=O)c1cc2cc(Br)ccc2cc1O	0	?	0	-3	106*	-23
Cn1cccc1/C=N\NC(=O)C1COc2ccc(C(C)(C)C)cc2O1 (stereo unspecified)	-22	19	-2	0	0	4
N#CCC(=O)Nc1ccc(C(=O)OCC(=O)N(C2CCCCC2)C2CCCCC2)cc1	7	3	-6	0	6	-13
CCn1nnc(NC(=O)COc2ccc([N+](=O)[O-])cc2)n1	14	-3	-4	0	-10	-7
SMILES	T cruzi repl	Beta apoptosis	Calb FLC	HIF act	CSC inhib	PolyA inhibitor
CCN(CC)CCNC(=O)c1cc2c(=O)n(C)c3ccccc3c2s1	30	0	2	0	28	-5
Oc1ccccc1CNc1cccc2cccnc12	7	13	-2	-1	38	-5
COc1ccc(CNc2ncnc3cc(Cl)ccc23)cc1OC	17	/	-1	-1	/	-6
Fc1ccc(-[n+]2nc(Nc3ccccc3)sc2-c2c(Cl)cccc2Cl)cc1	42	2	-3	0	42	7
O=C(NCCc1ccccc1F)C1CCCN1S(=O)(=O)c1ccc2ccccc2c1 (stereo unspecified)	75*	-5	6	0	-2	-16
O=C(Nc1nc2c(F)cc(F)cc2s1)c1ccccn1	61*	93*	10	10*	42	-55
O=C1N/C(=N\N=C\c2cccnc2)SC1Cc1ccc(SC(F)F)cc1 (stereo unspecified)	62*	88*	70	7	99*	-13
C#CCOCCOCCOCCNc1nc(N2CCN(C(=O)CCCCCCCCCCNC(=O)Cn3cc(C[C@@H](C)O)nn3)CC2)nc(N2CCN(C(=O)CCCCCCCCCCNC(=O)[C@H](CCCCN)n3cc(C[C@@H](C)CC)nn3)CC2)n1	/	63	/	/	89*	/
Cn1nc(C(=O)NCCCN2CCCCC2)c2c1-c1ccccc1S(=O)(=O)C2	2	-2	12	19*	3	-10
Cc1cc(C(=O)NC2CCCN(Cc3ccccc3F)C2)no1 (stereo unspecified)	16	1	-4	0	-1	9
Cc1cc(C)c(S(=O)(=O)/N=C2/C=C(Sc3ncn[nH]3)C(=O)c3ccccc32)cc1C	/	129*	/	/	103*	/
O=C(Nc1ccccc1N1CCOCC1)c1ccc(Cl)c(S(=O)(=O)NCc2ccco2)c1	6	16	3	0	1	8
Cn1c(O)c(C2=c3ccccc3=NC2=O)[nH]c1=S	-18	5	7	0	-11	-34
COc1ccc(NC(=O)c2ccccn2)cc1OC	-15	3	17	2	-6	7
CC[C@@H]1CC=C[C@H]2[C@H]1C(=O)N(Cc1ccccc1)[C@H]2c1ccc(OC)c(Cl)c1	24	4	-10	-1	77*	15
N=c1c2c(ncn1Cc1ccco1)Oc1c(ccc3ccccc13)C2c1ccccc1 (stereo unspecified)	-11	/	-5	0	102*	-16
CCCc1cc(=O)oc2cc(OCC(=O)NCCCN3CCOCC3)ccc12	-12	/	-2	1	-15	3
CC1CCCC(NCC(O)COC(c2ccc(F)cc2)c2ccc(F)cc2)C1C (stereo unspecified)	21	44	8	-1	80*	-2
O=C1CC(NS(=O)(=O)c2cccnc2)CN1c1ccc(Cl)cc1 (stereo unspecified)	-4	-3	6	0	/	22
COc1cc(C(CCN2CCCC2)c2c(OC)cc(OC)c3ccc(=O)oc23)cc(OC)c1OC (stereo unspecified)	11	4	0	-2	5	5
Cc1cc(C)n(Cc2ccc(NC(=O)c3ccc(COc4ccccc4Br)cc3)cc2)n1	60*	78*	37	0	125*	5
COc1ccccc1NC1=C(N2CCCCC2)C(=O)c2ccccc2C1=O	62*	102*	93*	1	144*	1
